Experiments:
[1] = biological target: MAP kinase-interacting serine/threonine-protein kinase 2 (Homo sapiens, UniProt Q9HBH9); assay: Inhibition of full length recombinant human MKNK2 using myelin basic protein as substrate incubated for 40 mins in presence of [gamma-33P-ATP] by radiometric scintillation assay
In short: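 Eurofins radiometric kinase assay run at ATP equal to Km for each kinase. 9-point dose–response in duplicate gives the IC50.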

[2] = biological target: T1, Serine/threonine-protein kinase 17A (Homo sapiens) (UniProt Q9UEE5); assay: Inhibition of full length recombinant human DRAK1 using KKLNRTLSFAEPG as substrate at 1 uM incubated for 40 mins in presence of [gamma-33P-ATP] by radiometric scintillation assay relative to control
T1 sequence (whole entry): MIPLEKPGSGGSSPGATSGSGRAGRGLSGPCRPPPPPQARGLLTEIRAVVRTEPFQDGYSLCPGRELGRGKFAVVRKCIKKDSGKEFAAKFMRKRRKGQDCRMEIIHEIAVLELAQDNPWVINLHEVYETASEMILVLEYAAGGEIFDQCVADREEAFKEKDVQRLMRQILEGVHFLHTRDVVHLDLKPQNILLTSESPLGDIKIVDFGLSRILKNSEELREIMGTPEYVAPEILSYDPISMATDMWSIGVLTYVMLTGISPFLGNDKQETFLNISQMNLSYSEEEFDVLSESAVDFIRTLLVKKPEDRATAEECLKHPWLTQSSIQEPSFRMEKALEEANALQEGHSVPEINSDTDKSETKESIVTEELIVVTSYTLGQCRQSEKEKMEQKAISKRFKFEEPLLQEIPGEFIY
In short: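 Eurofins radiometric kinase assay with ATP at Km for each kinase. Compound was tested at a single 1 μM concentration in duplicate, and the result is reported as percent of control.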

[3] = biological target: Casein kinase II subunit alpha (Homo sapiens, UniProt P68400); assay: Inhibition of full length recombinant human CSNK2A1 using RRRDDDSDDD as substrate incubated for 40 mins in presence of [gamma-33P-ATP] by radiometric scintillation assay
Casein kinase II subunit alpha, sequence (P68400 whole entry): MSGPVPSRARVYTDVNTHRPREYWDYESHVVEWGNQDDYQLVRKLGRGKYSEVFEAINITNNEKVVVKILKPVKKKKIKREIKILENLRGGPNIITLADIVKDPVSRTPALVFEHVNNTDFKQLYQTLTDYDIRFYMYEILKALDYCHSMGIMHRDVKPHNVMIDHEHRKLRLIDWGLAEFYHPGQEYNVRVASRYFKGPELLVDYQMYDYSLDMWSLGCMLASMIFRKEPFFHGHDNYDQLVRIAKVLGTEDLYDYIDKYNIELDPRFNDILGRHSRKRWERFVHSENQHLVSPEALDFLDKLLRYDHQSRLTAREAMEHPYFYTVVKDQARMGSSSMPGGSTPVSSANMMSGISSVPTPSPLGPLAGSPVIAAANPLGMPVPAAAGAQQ
In short: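 Eurofins radiometric enzymatic assay with ATP at Km for each kinase. IC50 was derived from a 9-point dose–response curve run in duplicate.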

MAP kinase-interacting serine/threonine-protein kinase 2, sequence (Q9HBH9 whole entry): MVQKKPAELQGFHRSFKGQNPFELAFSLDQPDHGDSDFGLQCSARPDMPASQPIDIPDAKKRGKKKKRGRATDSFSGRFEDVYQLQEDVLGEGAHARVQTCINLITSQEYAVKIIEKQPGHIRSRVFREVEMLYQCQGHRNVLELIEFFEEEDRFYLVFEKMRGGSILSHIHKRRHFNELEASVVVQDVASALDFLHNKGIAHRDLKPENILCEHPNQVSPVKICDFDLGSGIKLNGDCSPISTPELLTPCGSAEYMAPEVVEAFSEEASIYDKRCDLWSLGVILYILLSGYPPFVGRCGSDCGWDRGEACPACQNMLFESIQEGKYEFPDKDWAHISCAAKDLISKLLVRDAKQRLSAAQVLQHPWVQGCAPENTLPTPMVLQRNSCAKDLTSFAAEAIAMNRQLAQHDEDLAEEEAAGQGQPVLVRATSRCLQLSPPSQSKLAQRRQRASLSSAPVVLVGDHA

NS(=O)(=O)c1ccc(CNc2nc(Nc3cccc(NC(=O)N4CCCC4)c3)ncc2Br)cc1
IC50 [1]: 1010 nM

c1cc(CN2CCOCC2)cc(Nc2nccc(NCCc3cnc[nH]3)n2)c1
% control [2]: 78%

NS(=O)(=O)c1ccc(CNc2nc(Nc3cccc(CN4CCOCC4)c3)ncc2Br)cc1
IC50 [3]: > 10 µM

From ChEMBL document CHEMBL5046221, “Identification of Pyrimidine-Based Lead Compounds for Understudied Kinases Implicated in Driving Neurodegeneration” (J Med Chem, 2022)
